# In ChEMBL document CHEMBL1157565, “Discovery of 1-[3-(4-bromo-2-methyl-2h-pyrazol-3-yl)-4-methoxyphenyl]-3-(2,4-difluorophenyl)urea (nelotanserin) and related 5-hydroxytryptamine2A inverse agonists for the treatment of insomnia” (J Med Chem, 2010):
# The source made the active and inactive calls. The calls are words filed in the database; no cut-off is given here.
# Legend:
# [1] = molecular target: T1, 5-hydroxytryptamine receptor 2A (Homo sapiens, UniProt P28223); assay: Activity at human 5HT2A receptor expressed in HEK293 cells assessed as [3H]inositol phosphate production by scintillation counting; type: functional, cell-based
# Summary of the method: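 HEK-293 cells transiently transfected with a mutated, constitutively active h5-HT2A receptor, labeled 18 h with […] [3H]myoinositol in serum- and myoinositol-free DMEM. Then 3 h at 37 °C in HBSS with LiCl (10 mM final), pargyline and compound. Lysis with ice-cold 0.1 M formic acid; total [3H]IP separated on AG1-X8 resin and counted by scintillation. Inverse-agonist pIC50.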
# [2] = molecular target: T2, 5-hydroxytryptamine receptor 2C (Homo sapiens, UniProt P28335); assay: Displacement of [3H]DOI from human recombinant 5HT2C receptor expressed in HEK293 cells by scintillation counting; type: cell-based; conditions: in the assay text read “[125I]DOI” for “[3H]DOI”
# T2 sequence (P28335 whole entry): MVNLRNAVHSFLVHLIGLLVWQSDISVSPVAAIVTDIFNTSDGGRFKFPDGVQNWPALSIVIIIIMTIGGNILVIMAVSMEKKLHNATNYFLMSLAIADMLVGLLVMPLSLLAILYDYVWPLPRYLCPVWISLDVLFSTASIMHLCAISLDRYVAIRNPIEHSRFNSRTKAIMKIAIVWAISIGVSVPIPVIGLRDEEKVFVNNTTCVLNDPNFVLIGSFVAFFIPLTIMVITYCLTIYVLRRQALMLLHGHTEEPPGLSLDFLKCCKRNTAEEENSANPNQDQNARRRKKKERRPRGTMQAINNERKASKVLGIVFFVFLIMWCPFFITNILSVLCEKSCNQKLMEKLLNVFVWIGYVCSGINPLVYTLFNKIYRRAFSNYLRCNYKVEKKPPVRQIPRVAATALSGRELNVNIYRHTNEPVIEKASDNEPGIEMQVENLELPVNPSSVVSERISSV
# Summary of the method: (§1)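 Crude membranes (5-25 μg protein) from HEK293 cells stably expressing human 5-HT2A or 5-HT2C. Radioligand [125I]DOI at 0.5 nM final; 10 μM cold DOI defines nonspecific binding. Buffer 20 mM HEPES pH 7.4, 10 mM MgCl2; 1 h at room temperature. Eight concentrations (1 pM–10 μM), each in triplicate. Vacuum filtration on GF/C, Tris wash, scintillation counting; pKi.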
# [3] = molecular target: T1, 5-hydroxytryptamine receptor 2A; assay: Displacement of [3H]DOI from human recombinant 5HT2A receptor expressed in HEK293 cells by scintillation counting; type: cell-based; conditions: in the assay text read “[125I]DOI” for “[3H]DOI”; summary of the method: as §1
# [4] = molecular target: T2, 5-hydroxytryptamine receptor 2C; assay: Displacement of [125I]DOI from human recombinant 5HT2C receptor expressed in HEK293 cells by scintillation counting
# [5] = molecular target: T1, 5-hydroxytryptamine receptor 2A; assay: Displacement of [125I]DOI from human recombinant 5HT2A receptor expressed in HEK293 cells by scintillation counting
# [6] = AUC (0 to infinity) in Wistar rat at 1.5 mg/kg, po; type: ADME, organism-based; design: time infinity, dose 1.5 mg/kg, route oral; conditions: plasma
# Summary of the method: (§2)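 Male Wistar rats, fasted overnight, single oral dose in 80% Tween-80/20% water. Jugular vein blood sampled serially over 24 h ([…]); sodium-heparin plasma stored at -70 °C, quantified by HPLC/MS/MS (LLOQ 1 ng/mL, ULOQ 2000 ng/mL). n = 2-3 animals; noncompartmental analysis; values as mean ± SD.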
# [7] = Half life in Wistar rat at 1.5 mg/kg, po; type: ADME, organism-based; design: dose 1.5 mg/kg, route oral; conditions: in vivo; summary of the method: as §2
# [8] = Tmax in Wistar rat at 1.5 mg/kg, po; type: ADME, organism-based; design: dose 1.5 mg/kg, route oral; conditions: in vivo; summary of the method: as §2
# [9] = system: Rattus norvegicus; assay: Effect on behavioral activity in po dosed Sprague-Dawley rat assessed as reversal of DOI-induced inhibition of rearing behavior; type: functional
# Summary of the method: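 Adult male Sprague-Dawley rats dosed orally with compound 45 min before DOI (0.3 mg/kg), which lowers rearing. Fifteen minutes later, rearing recorded in photocell-monitored locomotor activity cages. A dose-response curve for reversal of DOI-induced rearing decrease yields an ED50.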
# [10] = Cmax in Wistar rat at 1.5 mg/kg, po; type: ADME, organism-based; design: dose 1.5 mg/kg, route oral; conditions: in vivo; summary of the method: as §2
# [11] = molecular target: 5-hydroxytryptamine receptor 2A (Rattus norvegicus, UniProt P14842); assay: Displacement of [125I]DOI from rat recombinant 5HT2A receptor by scintillation counting
# [12] = system: Rattus norvegicus; assay: Effect on behavioral activity in Wistar rat assessed as increase in non-rapid eye movement delta power at 1.4 mg/kg, po after 2 hrs; type: functional, organism-based; design: dose 1.4 mg/kg
# Summary of the method: (§3)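 Male Wistar rats (300 ± 25 g) implanted for continuous EEG/EMG recording, 1 week recovery. Repeated-measures design: each rat received each treatment, including 80% Tween-80 vehicle, in random order by oral gavage. Non-REM sleep parameters scored hourly after dosing; at least five rats per compound.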
# [13] = system: Rattus norvegicus; assay: Effect on behavioral activity in Wistar rat assessed as decrease in number of non-rapid eye movement bouts at 1.4 mg/kg, po after 2 hrs; type: functional, organism-based; design: dose 1.4 mg/kg; summary of the method: as §3
# [14] = Tmax in Wistar rat at 1.4 mg/kg, po; type: ADME, organism-based; design: dose 1.4 mg/kg, route oral; conditions: in vivo; summary of the method: as §2
# [15] = Half life in Wistar rat at 1.4 mg/kg, po; type: ADME, organism-based; design: dose 1.4 mg/kg, route oral; conditions: in vivo; summary of the method: as §2
# [16] = AUC (0 to infinity) in Wistar rat at 1.4 mg/kg, po; type: ADME, organism-based; design: time infinity, dose 1.4 mg/kg, route oral; conditions: plasma; summary of the method: as §2
# [17] = Cmax in Wistar rat at 1.4 mg/kg, po; type: ADME, organism-based; design: dose 1.4 mg/kg, route oral; conditions: in vivo; summary of the method: as §2
# [18] = system: Rattus norvegicus; assay: Effect on behavioral activity in Wistar rat assessed as increase in non-rapid eye movement delta power at 1.4 mg/kg, po after 1 hr; type: functional, organism-based; design: dose 1.4 mg/kg; summary of the method: as §3
# T1 sequence (P28223 whole entry): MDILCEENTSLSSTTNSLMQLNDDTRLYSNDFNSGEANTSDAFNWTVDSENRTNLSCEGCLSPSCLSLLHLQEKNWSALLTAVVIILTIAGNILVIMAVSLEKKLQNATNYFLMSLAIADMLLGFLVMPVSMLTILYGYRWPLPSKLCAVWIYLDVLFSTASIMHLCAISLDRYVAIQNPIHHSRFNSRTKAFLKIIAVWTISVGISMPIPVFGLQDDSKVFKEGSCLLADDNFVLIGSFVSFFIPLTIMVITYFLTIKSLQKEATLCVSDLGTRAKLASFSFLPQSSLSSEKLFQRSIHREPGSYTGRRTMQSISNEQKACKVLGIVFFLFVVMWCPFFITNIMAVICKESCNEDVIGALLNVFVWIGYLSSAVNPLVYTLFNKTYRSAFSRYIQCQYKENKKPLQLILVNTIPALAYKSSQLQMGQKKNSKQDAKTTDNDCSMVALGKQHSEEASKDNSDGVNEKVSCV
# Sequence of 5-hydroxytryptamine receptor 2A (Rattus norvegicus, UniProt P14842) (P14842 whole entry): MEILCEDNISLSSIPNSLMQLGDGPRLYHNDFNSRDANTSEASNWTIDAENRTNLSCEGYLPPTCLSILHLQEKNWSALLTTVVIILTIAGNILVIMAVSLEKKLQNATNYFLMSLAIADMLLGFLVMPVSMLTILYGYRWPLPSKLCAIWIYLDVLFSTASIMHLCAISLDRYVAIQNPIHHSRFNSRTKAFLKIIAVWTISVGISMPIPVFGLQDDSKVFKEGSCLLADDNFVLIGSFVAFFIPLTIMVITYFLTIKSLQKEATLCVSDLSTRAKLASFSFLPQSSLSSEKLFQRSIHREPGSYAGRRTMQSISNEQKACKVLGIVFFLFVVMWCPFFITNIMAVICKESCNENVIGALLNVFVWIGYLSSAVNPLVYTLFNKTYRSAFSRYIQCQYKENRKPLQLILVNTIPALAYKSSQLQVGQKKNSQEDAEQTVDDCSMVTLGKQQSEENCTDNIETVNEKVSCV
SMILES,Ki [2] [nM],IC50 ([1]; read-out: pIC50 (converted)) [nM],Ki [3] [nM],also measured
Cn1ncc(Br)c1-c1cccc(NC(=O)Nc2ccc(OC(F)(F)F)cc2)c1,,,,IC50 [1]: 120 nM
Cn1ncc(Br)c1-c1cc(NC(=O)Nc2ccc(Cl)cc2)ccc1OCc1ccccc1,158,7.94,5.01,
COc1ccc(NC(=O)Nc2cccc(F)c2)cc1-c1c(Br)cnn1C,,0.794,,Ki [4]: 39.8 nM; Ki [5]: 0.316 nM
CCOc1ccc(NC(=O)Nc2ccc(Cl)cc2)cc1-c1c(Br)cnn1C,2,,0.251,
COc1ccc(NC(=O)Nc2ccc(Cl)cc2)cc1-c1c(Br)cnn1C(C)C,2.51,1.26,0.501,
COc1ccc(NC(=O)Nc2cccc(C(F)(F)F)c2)cc1-c1c(Br)cnn1C,15.8,0.398,,Ki [5]: 0.398 nM
COc1ccc(NC(=O)Nc2cc(F)cc(F)c2)cc1-c1c(Br)cnn1C,15.8,1.26,,Ki [5]: 0.316 nM
COc1ccc(NC(=O)Nc2cccc(C(C)=O)c2)cc1-c1c(Br)cnn1C,251,3.98,2.51,
COc1ccc(NC(=O)Nc2ccc(N(C)C)cc2)cc1-c1c(Br)cnn1C,,50.1,1.58,Ki [4]: 398 nM
Cn1ncc(Br)c1-c1cccc(NC(=O)Nc2ccc(Cl)cc2)c1,,,,IC50 [1]: 19 nM
COc1ccc(NC(=O)Nc2ccc(Cl)cc2)cc1-c1c(Cl)cnn1C,10,0.501,0.158,AUC(0-inf) [6]: 478 ng·h/mL; half-life [7]: 5 h; Tmax [8]: 6 h; ED50 [9]: 0.7 mg/kg; Cmax [10]: 41 ng/mL; Ki [11]: 2 nM; Activity [12]: Active
COc1ccc(NC(=O)Nc2ccc(C(F)(F)F)cc2)cc1-c1c(Br)cnn1C,,1.58,,Ki [4]: 3.98 nM; Ki [5]: 0.316 nM

# The next lines start with results.
Ki [2] [nM],IC50 ([1]; read-out: pIC50 (converted)) [nM],Ki [3] [nM],SMILES,also measured
25.1,0.501,0.251,COc1ccc(NC(=O)Nc2ccc(F)c(F)c2)cc1-c1c(Cl)cnn1C,
15.8,15.8,0.794,Cn1ncc(Br)c1-c1cc(NC(=O)Nc2ccc(Cl)cc2)ccc1OC(F)(F)F,
126,2.51,0.501,COc1ccc(NC(=O)Nc2ccc(Cl)cc2C(F)(F)F)cc1-c1c(Br)cnn1C,
,3.98,1,COc1ccc(NC(=O)Nc2cc(C(F)(F)F)cc(C(F)(F)F)c2)cc1-c1c(Cl)cnn1C,Ki [4]: 63.1 nM
158,1,,COc1ccc(NC(=O)Nc2ccc(Cl)cc2)cc1-c1ccnn1C,
,0.251,0.251,COc1ccc(NC(=O)Nc2ccc(F)cc2)cc1-c1c(Br)cnn1C,ED50 [9]: 0.7 mg/kg; Activity [13]: Active; Tmax [14]: 4 h; Ki [4]: 31.6 nM; half-life [15]: 2 h; AUC(0-inf) [16]: 507 ng·h/mL; Cmax [17]: 85 ng/mL; Activity [12]: Active; Activity [18]: Active
